ChEMBL document CHEMBL1123910, “Indolizidine and quinolizidine derivatives of the dopamine autoreceptor agonist 3-(3-hydroxyphenyl)-N-n-propylpiperidine (3-PPP)” (1987)

Key:
Assay type in all cases: functional
Rattus norvegicus [1] = test: Ispilateral circling behavior in 6-OH-DA-lesioned rats was recorded after subcutaneous administration; conditions: sc
Rattus norvegicus [2] = species: Rattus norvegicus; test: Reversal of reserpine plus alpha-Methyl-p-tyrosine-induced hypoactivity in rats was recorded.
Summary of the method: (§1)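 Rats pretreated with reserpine (8.2 µmol/kg = 5 mg/kg sc) 16-20 h before, and α-methyl-p-tyrosine methyl ester (813 µmol/kg = 200 mg/kg ip) 2 h before, test drug or saline. Motility measured under artificial light for 1 h from injection. Counts scored 0 (0-49), 1 (50-149) or 2 (>150). ED50 by log-probit as dose giving half-maximal score.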

Rattus norvegicus [3] = test: Inhibition of spontaneous locomotor activity was performed in photocell cages at 30-45 minutes after subcutaneous administration
Summary of the method: (§2)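 Rats in photocell cages. Motility counted 30-45 min after sc test drug or saline. Injection volume 5 mL/kg.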

Rattus norvegicus [4] = test: Contralateral circling behavior in 6-OH-DA-lesioned rats was recorded after subcutaneous administration
Rattus norvegicus [5] = test: Antagonism of apomorphine induced stereotype in rats was recorded at 30 minutes after subcutaneous administration of apomorphine; conditions: sc, 0.5 h
Summary of the method: (§3)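 Rats housed in wire mesh cages from the day before. Test drug or saline given sc 30 min before apomorphine (8.2 µmol = 2.5 mg/kg, sc). Oral stereotypy (licking, biting) scored every 15 min for 90 min. ED50 taken from the 30-min post-apomorphine observation, when control activity peaked.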

Rattus norvegicus [6] = test: Reversal of reserpine plus alpha-Methyl-p-tyrosine-induced hypoactivity in rats was recorded at 1 h after administration; summary of the method: as §1
Rattus norvegicus [7] = test: Antagonism of apomorphine induced stereotype was recorded at 30 minutes after apomorphine subcutaneous administration; conditions: sc, 0.5 h; summary of the method: as §3
Rattus norvegicus [8] = test: Reversal of reserpine plus alpha-Methyl-p-tyrosine-induced hypoactivity in rats was recorded at 1 hr after subcutaneous administration; conditions: sc; summary of the method: as §1
Rattus norvegicus [9] = test: Reversal of reserpine plus alpha-Methyl-p-tyrosine-induced hypoactivity in rats was recorded after subcutaneous administration; conditions: sc; summary of the method: as §1
Rattus norvegicus [10] = test: Antagonism of apomorphine induced stereotype in rats was recorded at 30 minutes after subcutaneous administration apomorphine; conditions: sc, 0.5 h; summary of the method: as §3
Rattus norvegicus [11] = test: Antagonism of apomorphine induced stereotype in rats was recorded after subcutaneous administration of apomorphine; conditions: sc; summary of the method: as §3
Rattus norvegicus [12] = test: Inhibition of spontaneous locomotor activity was performed in photocell cages. Motility was measured at […] after subcutaneous administration; conditions: sc; summary of the method: as §2
Rattus norvegicus [13] = species: Rattus norvegicus; test: Inhibition of spontaneous locomotor activity was performed in photocell cages. Motility was measured at 5 minutes
Summary of the method: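 Rats in photocell cages. Motility counted 5 min after sc injection of test drug. Injection volume 5 mL/kg.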

Rattus norvegicus [14] = test: Inhibition of spontaneous locomotor activity was performed in photocell cages. Motility was measured at […] after subcutaneous administration; value ranges from 4.2-11; conditions: sc; summary of the method: as §2
[15] = Rattus norvegicus, sc, read-out: ED50

**Q.** `Oc1cccc(C2CCC3CCCCN3C2)c1` (stereo not drawn) [listing 1 of 2 here] was tested. Which ED50 (Rattus norvegicus [1]) did it give?
**A.** 9.3 µmol/kg

**Q.** What about the ED50 (Rattus norvegicus [2]) of the same molecule?
**A.** > 62 µmol/kg

**Q.** And the ED50 (Rattus norvegicus [3]; [15])?
**A.** > 64 µmol/kg

**Q.** Which results are given for `Oc1cccc(C2CCC3CCCCN3C2)c1` (stereo not drawn) [listing 2 of 2 here]?
**A.** ED50 (Rattus norvegicus [4]; [15]): > 64 µmol/kg; ED50 (Rattus norvegicus [3]; sc): > 62 µmol/kg

**Q.** What does the source list for `CCCN1CCCC(c2cccc(O)c2)C1` (stereo not drawn)?
**A.** ED50 (Rattus norvegicus [4]; [15]): 1.7 µmol/kg; ED50 (Rattus norvegicus [5]): > 67 µmol/kg; ED50 (Rattus norvegicus [3]; [15]): 3.4 µmol/kg

**Q.** With `Oc1cccc(C2CCC3CCCN3C2)c1` (stereo not drawn) as the molecule, how does the ED50 (Rattus norvegicus [4]; [15]) read?
**A.** > 67 µmol/kg

**Q.** What about the ED50 (Rattus norvegicus [3]; [15]) of the same molecule?
**A.** > 67 µmol/kg

**Q.** With `CCCN1CCC[C@H](c2cccc(O)c2)C1` as the molecule, how does the ED50 (Rattus norvegicus [6]) read?
**A.** 40 µmol/kg

**Q.** What about the ED50 (Rattus norvegicus [4]; [15]) of the same molecule?
**A.** 1.9 µmol/kg

**Q.** And the ED50 (Rattus norvegicus [5])?
**A.** 63 µmol/kg

**Q.** Which results are given for `Oc1cccc(C2=CCCN3CCCCC23)c1` (stereo not drawn)?
**A.** ED50 (Rattus norvegicus [4]; [15]): > 87 µmol/kg; ED50 (Rattus norvegicus [7]): 34 µmol/kg; ED50 (Rattus norvegicus [8]): > 87 µmol/kg; ED50 (Rattus norvegicus [3]; [15]): 8.5 µmol/kg

**Q.** For `Oc1cccc(C2CCC3CCCN3C2)c1` (single isomer, unassigned), which ED50 (Rattus norvegicus [3]; sc) is on record?
**A.** > 67 µmol/kg

**Q.** Which results are given for `Oc1cccc(C2CCCN3CCCCC23)c1` (single isomer, unassigned; 20a)?
**A.** ED50 (Rattus norvegicus [4]): >64 µM/kg; ED50 (Rattus norvegicus [3]): >64 µM/kg

**Q.** With `Oc1cccc(C2CCCN3CCCCC23)c1` (single isomer, unassigned; 20e) as the molecule, how does the ED50 (Rattus norvegicus [4]; [15]) read?
**A.** > 87 µmol/kg

**Q.** What about the ED50 (Rattus norvegicus [3]; [15]) of the same molecule?
**A.** 63 µmol/kg

**Q.** Which ED50 (Rattus norvegicus [9]) does the source give for `Oc1cccc(C2CCCN3CCCC23)c1` (single isomer, unassigned; (+)) here?
**A.** 150 µmol/kg

**Q.** What about the ED50 (Rattus norvegicus [4]) of the same molecule?
**A.** 7.1 µM/kg

**Q.** What about the ED50 (Rattus norvegicus [10]) of the same molecule?
**A.** > 157 µmol/kg

**Q.** And the ED50 (Rattus norvegicus [3])?
**A.** 3.9 µM/kg

**Q.** For `Oc1cccc(C2CCCN3CCCC23)c1` (single isomer, unassigned; (-)), which ED50 (Rattus norvegicus [4]) is on record?
**A.** >79 µM/kg

**Q.** What about the ED50 (Rattus norvegicus [5]) of the same molecule?
**A.** 100 µmol/kg

**Q.** And the ED50 (Rattus norvegicus [3])?
**A.** 40 µM/kg

**Q.** `Oc1cccc(C2CCCN3CCCC23)c1` (stereo in doubt; 19a) was tested. Which ED50 (Rattus norvegicus [4]) did it give?
**A.** >67 µM/kg

**Q.** And the ED50 (Rattus norvegicus [3])?
**A.** >67 µM/kg

**Q.** Which ED50 (Rattus norvegicus [4]) does the source give for `Oc1cccc(C2CCCN3CCCC23)c1` (stereo in doubt; 19e) here?
**A.** 13 µM/kg

**Q.** What about the ED50 (Rattus norvegicus [11]) of the same molecule?
**A.** > 134 µmol/kg

**Q.** What about the ED50 (Rattus norvegicus [3]; sc) of the same molecule?
**A.** 7.5 µmol/kg

**Q.** What does the source list for `CN1CCc2cccc3c2[C@H]1Cc1ccc(O)c(O)c1-3` [APOMORPHINE]?
**A.** ED50 (Rattus norvegicus [4]; [15]): 0.058 µmol/kg; ED50 (Rattus norvegicus [12]): 0.64 µmol/kg; ED50 (Rattus norvegicus [13]): 0.092 µmol/kg; ED50 (Rattus norvegicus [8]): 0.27 µmol/kg

**Q.** Which ED50 (Rattus norvegicus [6]) does the source give for `CCCN1CCC[C@@H](c2cccc(O)c2)C1` [PRECLAMOL] here?
**A.** > 67 µmol/kg

**Q.** And the ED50 (Rattus norvegicus [4]; [15])?
**A.** 0.77 µmol/kg

**Q.** What about the ED50 (Rattus norvegicus [14]) of the same molecule?
**A.** 11 µmol/kg

**Q.** And the ED50 (Rattus norvegicus [13])?
**A.** 1.9 µmol/kg

**Q.** What about the ED50 (Rattus norvegicus [10]) of the same molecule?
**A.** 33 µmol/kg
